# Source: PubChem BioAssay
# Rows were chosen to be rich in hits. Some 4.1% of all compounds tested hit in one or more screens of this group.
# MrgX1 agonist: human MrgX1 receptor agonism, primary screen. Q96LB2. 310,000 tested, 0.44% active. B-score at 10 µM. MrgX1-HEK293 cells, Fluo-4 calcium fluorescence, agonist mode; stronger effect = higher value;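 active means calcium response B-score plate-corrected fluorescence ratio at least 3 library SD, with starting fluorescence B-score inside 5 SD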
# Target sequence (Q96LB2 whole entry, looked up): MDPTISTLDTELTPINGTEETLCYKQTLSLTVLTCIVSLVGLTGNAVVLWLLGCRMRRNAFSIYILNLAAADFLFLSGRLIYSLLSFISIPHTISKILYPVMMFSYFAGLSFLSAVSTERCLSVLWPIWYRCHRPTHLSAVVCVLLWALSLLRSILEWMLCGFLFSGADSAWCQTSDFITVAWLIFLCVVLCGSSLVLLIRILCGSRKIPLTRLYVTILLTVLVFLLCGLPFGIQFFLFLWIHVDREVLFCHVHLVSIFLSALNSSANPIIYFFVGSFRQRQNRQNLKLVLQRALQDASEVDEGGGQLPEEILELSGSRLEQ
#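 Test system: HEK293 cells stably expressing human MrgX1 receptor; Input: fifteen thousand cells per well; Dosing: compound delivered in addition one of three; Schedule: overnight seeding, then 1 h dark dye loading; Technique: Fluo-4 NW calcium fluorescence; Measure: B-scored fluorescence response ratio; Controls: positive and negative controls per plate.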
# Kir21 block: blocks the mouse Kir2.1 inward-rectifier potassium channel; HEK293-Kir2.1, FluxOR thallium flux fluorescence; stronger effect = lower value; 310,000 tested, 0.85% active; B-score at 10 µM;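 active means fluorescence ratio B-score at or below minus 3 SD of library scores, with starting-brightness B-score within 2 SD, cut at about -4.2 in these data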;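 further: channel flux triggered by added potassium and thallium sulfate stimulus; B-score of peak minus minimum fluorescence over baseline after thallium stimulus; more negative B-score means stronger Kir2.1 block with less thallium influx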
# MrgX1 antag: antagonists of human MrgX1 receptor | B-score at 10 µM | MRGX1-HEK293 calcium flux, Fluo-4, BAM8-22 antagonism; stronger effect = lower value | Q96LB2 | 310,000 tested, 1.3% active;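 active means calcium-response B-score plate-corrected more than 3 library SD below zero, starting fluorescence within 5 deviations, no agonist response on first addition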;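 further: peak minus trough fluorescence over baseline after final BAM8-22 challenge near maximal dose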
# MrgX1 PAM: allosterically activates human MrgX1 receptor signaling; MrgX1-HEK293, Fluo-4 calcium flux, FDSS; stronger effect = higher value; B-score at 10 µM; 310,000 tested, 0.63% active; AID 588675;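 active means plate-corrected calcium response at least 3 library SD above typical, normal starting fluorescence, not activating the receptor alone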;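 further: compound read alongside a low EC10 to EC30 dose of BAM8-22 agonist; peak minus trough fluorescence over baseline measured at the second addition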
# RGS4 block: inhibitors of human RGS4; B-score at 10 µM; 310,000 tested, 0.45% active; AID 463165; HEK293 M3R/RGS4 inducible, Fluo-4 calcium flux; stronger effect = higher value; triggered by carbachol at its EC20;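 active means B-score, a plate-corrected calcium signal, over three deviations above library mean, with baseline fluorescence within five deviations of library mean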;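 further: RGS4 expression induced by doxycycline in cells with stable M3 receptor; B-score is computed from the integrated fluorescence ratio over baseline after carbachol; higher B-score means a larger calcium signal and so more RGS4 inhibition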
# Target sequence (P49798 whole entry, looked up): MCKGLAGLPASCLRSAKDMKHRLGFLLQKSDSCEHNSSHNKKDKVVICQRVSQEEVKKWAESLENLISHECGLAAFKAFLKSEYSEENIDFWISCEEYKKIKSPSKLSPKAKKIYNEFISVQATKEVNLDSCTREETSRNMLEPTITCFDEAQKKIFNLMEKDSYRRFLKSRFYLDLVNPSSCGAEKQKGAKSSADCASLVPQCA
# RGS4 pot: RGS4 potentiation or activation. 310,000 tested, 0.92% active. AID 463111. B-score at 10 µM. HEK293 M3R/inducible RGS4, carbachol calcium flux Fluo4; stronger effect = lower value;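 active means B-score of the integrated calcium signal more than 4 SD below the library mean, with starting fluorescence not abnormally high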;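 further: negative B-score means reduced calcium response which marks RGS4 activation or potentiation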
#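 Reagent: ECmax carbachol challenge; Test system: M3R-expressing HEK293 line, RGS4 induced by doxycycline; Schedule: overnight RGS4 induction, 30 min dye load 37 °C, 20 min compound RT; Detection: calcium dye Fluo4 fluorescence; Read-out: Agonist-evoked peak-minus-minimum fluorescence over baseline, integrated ratio, B score.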
# The depositor's hits bear a star; i = inactive; · = not tested or not shown.
SMILES,MrgX1 agonist,Kir21 block,MrgX1 antag,MrgX1 PAM,RGS4 block,RGS4 pot
c1ccc(-c2nnc(SCc3nc4ccccc4[nH]3)n2Cc2ccco2)cc1,i,-2.9,i,i,i,i
OCCC1CN(Cc2ccccc2OC2CCCC2)CCN1Cc1ccsc1 (centres undefined),i,-4.5*,i,i,i,i
Oc1ccc(N=Nc2cccc(Cl)c2)cc1C=Nc1ccc(N2CCOCC2)cc1,·,-0.82,·,·,8.7*,i
O=C1/C(=C\c2ccco2)CCC/C1=C\c1ccco1,i,-0.53,i,7.6*,i,i
Cc1nc2ccccc2n1CCOc1ccccc1,i,-2.5,i,i,i,i
COCCCNC(=O)C1CCC(=O)N(c2ccc3c(c2)OCO3)C1c1ccc(OC)cc1 (centres undefined),i,-0.12,i,i,i,i
COC(=O)/C(=N/Nc1ccccc1Cl)Sc1nnc(C(O)c2ccccc2)n1-c1ccccc1 (centres undefined),i,1.4,i,i,i,i
O=C1/C(=C\c2c(NCCOCCO)nc3ccccn3c2=O)SC(=S)N1Cc1ccco1,i,-0.69,-15*,i,i,i
OCCNc1nc(-c2ccccc2)c2cc(Cl)ccc2n1,i,1.4,i,i,i,i
CCOC(=O)N1CCN(C(=O)CCN2C(=O)COc3ccccc32)CC1,i,0.42,i,i,i,i
COc1ccc(-c2csc(=Nc3ccccc3)n2CCO)cc1,i,0.07,i,15*,i,i
CCOc1ccc(NCc2cccn2-c2nnc(N3CCC(C(=O)NCCCN4C(C)CCCC4C)CC3)s2)cc1 (centres undefined),i,-0.08,i,i,i,-7.6*
CSCc1ccc(C(=O)NCc2ccccc2)cc1,i,2.1,i,i,i,i
COC(=O)CN(c1nc(C)c(Br)c(OC)n1)S(=O)(=O)c1ccccc1,i,-5.5*,i,i,i,i
COc1ccc([N+](=O)[O-])cc1NC(=O)c1ccccc1N(C)S(C)(=O)=O,i,0.73,i,7*,i,i
Cc1n[nH]c(C)c1-c1nc2ccccc2[nH]1,i,-0.98,i,i,i,i
COc1c(CC=C(C)C)cc(C2CC(=O)c3c(O)cc(O)cc3O2)c(CC=C(C)C)c1O (centres undefined),i,0.01,i,i,i,-7.6*
CCOC(=O)N1CCN(C(=O)c2ccc(Cn3c(=S)[nH]c4ccc(Br)cc4c3=O)cc2)CC1,i,1.6,-5.6*,i,i,i
Cc1ccc(CNCC(=O)Nc2cccc(S(=O)(=O)NC3=NCCCCC3)c2)cc1,i,-0.3,i,i,i,i
O=C(NC1CCCCCC1)c1cc(=O)[nH]c2ccc(S(=O)(=O)N3CCOCC3)cc12,i,0.01,i,i,i,i
Cc1nnc(CN(C)C(=O)c2cc(COc3ccc(F)cc3Cl)on2)o1,i,-1.3,i,i,i,i
Cc1cc(C)nc(NCCCc2ccccc2)n1,i,-0.4,i,i,i,i
CCSc1nc(C(F)(F)F)cc(=O)n1-c1ccccc1,i,-2.8,i,i,i,i
COc1cc(/C=C2/SC(=S)N(CC3CCCO3)C2=O)ccc1O (centres undefined),i,-2.6,-8.6*,i,i,i
COc1cc2[nH]c(=O)n(CCC(=O)N3CCc4ccccc4C3)c(=O)c2cc1OC,i,-0.47,i,i,i,i
SMILES,MrgX1 agonist,Kir21 block,MrgX1 antag,MrgX1 PAM,RGS4 block,RGS4 pot
O=C(CSCc1ccccc1)N/N=C/c1ccccc1OCc1ccccc1,i,1.4,-5.4*,i,i,i
CCCCCCN(C(=O)CCCCCN1C(=O)NC(c2ccc(-c3ccccc3)cc2)C(C(=O)OCc2ccccc2)=C1C)C(C(=O)NCCCC)c1ccccc1 (centres undefined),·,0.06,·,·,i,i
COc1ccc(NC(=O)c2cc(S(=O)(=O)N3CCOCC3)ccc2N2CCOCC2)cc1,i,0.03,i,i,i,i
COc1ccc(/C=N/Nc2cc(C)nc3c(C)cccc23)cc1,i,-0.72,-4.6*,i,i,i
CCN(CC)C(=O)COc1ccc2oc(C)c(C(=O)OC(C)C)c2c1,i,-4.2*,i,i,i,i
Cn1ncc(C#N)c1/N=C/N1CCCCC1,i,2.1,i,i,i,i
CCOC(=O)/C=C/C(=O)Nc1cccc([N+](=O)[O-])c1,i,-6.2*,i,i,i,i
CCOC(=O)CNc1ccc2c(c1)OCO2,i,0.49,i,i,i,i
CCOc1ccc(-n2ccnc2SCC(=O)Nc2nnc(CC)s2)cc1,i,0.29,i,i,i,i
COc1ccccc1-c1cn[nH]c1-c1ccc(OCc2ccccc2)cc1O,i,-0.98,i,i,i,i
Cc1ccccc1NC1=NCC(c2ccc([N+](=O)[O-])cc2)S1 (centres undefined),i,-1.4,-5.7*,i,i,i
Cn1cccc1CC(=O)N/N=C/c1cc([N+](=O)[O-])ccc1Cl,i,-1.3,i,i,i,i
C/C(CC(=O)Nc1cccc(C(F)(F)F)c1)=N\NC(=O)c1cnccn1,i,-0.16,i,i,i,i
Cc1c(S(=O)(=O)NC2CCCCCC2)c(=O)n(C)c(=O)n1C,i,-0.88,i,i,i,i
COc1ccc([N+](=O)[O-])cc1NC(=O)C1(c2ccccc2)CCOCC1,i,-2.9,i,8.7*,i,i
C/C(=N\O)C(=O)NCCN1CCCCC1,i,1.1,i,i,i,i
CCN1/C(=C\c2ccc3cc(C)ccc3[n+]2CC)Sc2cc(C)c(C)cc21,·,-6,·,·,i,i
CCC(=O)Nc1ccc(N2CCN(C(=O)c3ccccc3C)CC2)cc1,i,0.45,i,i,i,i
CCOC(=O)c1cnc(Nc2nc3ccccc3o2)nc1CSc1ncccn1,i,-0.21,-5.6*,i,i,i
O=C(NNC(=O)C1CC1c1ccccc1)Nc1cccc(Cl)c1 (centres undefined),i,-0.63,-5.4*,i,i,i
CCc1ccc2oc(-c3ccc(OC)cc3)cc(=Nc3c(C)n(C)n(-c4ccccc4)c3=O)c2c1,i,1.4,i,i,i,-7.4*
CCN1C(=O)/C(=C/c2nc3ccccc3c(=O)n2-c2ccccc2)c2ccccc21,i,-0.04,i,i,i,i
